Columns and labels:
Rattus norvegicus = species: Rattus norvegicus; experiment: [3H]5-HT reuptake inhibition in Rat brain synaptosomes.; assay type: functional
[1] = target: T1, 5-hydroxytryptamine receptor 1A (Rattus norvegicus, UniProt P19327); experiment: Binding affinity towards 5-hydroxytryptamine 1A receptor in rat hippocampus using [3H]8-OH-DPAT as radio-ligand.
T1 sequence (P19327 whole entry): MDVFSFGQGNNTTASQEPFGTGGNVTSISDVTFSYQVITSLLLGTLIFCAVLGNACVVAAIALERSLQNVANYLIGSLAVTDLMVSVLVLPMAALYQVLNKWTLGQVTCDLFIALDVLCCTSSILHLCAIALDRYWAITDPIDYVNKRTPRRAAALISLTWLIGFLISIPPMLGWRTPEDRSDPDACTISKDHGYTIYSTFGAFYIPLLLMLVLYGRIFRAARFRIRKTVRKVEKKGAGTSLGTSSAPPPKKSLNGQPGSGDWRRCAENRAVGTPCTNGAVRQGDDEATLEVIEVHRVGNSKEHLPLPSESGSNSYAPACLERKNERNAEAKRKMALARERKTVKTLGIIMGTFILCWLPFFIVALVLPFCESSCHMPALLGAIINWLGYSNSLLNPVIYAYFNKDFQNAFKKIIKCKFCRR

Oryctolagus cuniculus = species: Oryctolagus cuniculus; experiment: Inhibition of the contractile responses elicited by sumatriptan in rabbit saphenous vein (RSV); assay type: functional; details: read-out: pA2 (converted)
In short: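 Isolated rabbit saphenous vein segments held in organ baths. Each segment received two sumatriptan concentration-response curves, the second after 60 min incubation with antagonist or control vehicle. Apparent pA2 was calculated from a single antagonist concentration in at least 3 preparations.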

[2] = target: 5-hydroxytryptamine receptor 1B (Rattus norvegicus, UniProt P28564); experiment: Binding affinity towards 5-hydroxytryptamine 1B receptor in rat frontal cortex using [125I]iodocyanopindolol as radio-ligand.; assay type: tissue-based
Cavia porcellus = species: Cavia porcellus; experiment: Sumatriptan induced inhibition of potassium evoked [3H]5-HT release from guinea pig cortex slices; assay type: functional
In short: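 Cortex slices from male Dunkin-Hartley guinea pigs were loaded with [3H]5-HT for 30 min, then given potassium stimulation. Sumatriptan 3 µM alone (control), or with test compound at 30 nM, 300 nM or 3 µM, was superfused before and during S2. Basal-subtracted S2/S1 ratio is expressed as % of the sumatriptan-only ratio. Mean (±SEM) of 3-4 determinations.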

Chain of 5-hydroxytryptamine receptor 1B (P28564 whole entry): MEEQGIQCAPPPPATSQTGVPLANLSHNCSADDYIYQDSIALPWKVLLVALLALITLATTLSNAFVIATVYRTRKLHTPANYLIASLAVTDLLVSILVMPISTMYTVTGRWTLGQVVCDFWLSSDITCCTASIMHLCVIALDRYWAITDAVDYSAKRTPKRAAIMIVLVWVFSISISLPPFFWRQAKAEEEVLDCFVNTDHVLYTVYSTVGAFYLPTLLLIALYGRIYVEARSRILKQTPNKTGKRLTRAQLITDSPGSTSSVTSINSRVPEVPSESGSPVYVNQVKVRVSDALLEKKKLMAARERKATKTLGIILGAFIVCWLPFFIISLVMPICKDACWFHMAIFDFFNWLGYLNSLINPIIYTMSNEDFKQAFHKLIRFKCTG

Row | SMILES | IC50 (Rattus norvegicus) [nM] | IC50 [1] [nM] | Kb (Oryctolagus cuniculus) [nM] | IC50 [2] [nM] | Release (Cavia porcellus) [%]
1 | Fc1ccc2[nH]c3c(c2c1)CNCC3 | > 100 | – | – | – | –
2 | CN1CCC2(CC1)COc1ccc(NC(=O)N3CCC(c4c[nH]c5ccc(F)cc45)CC3)cc12 | 0.2 | > 200 | 50.1 | 23 | 125
3 | COc1ccc(NC(=O)NCCc2c[nH]c3ccc(O)cc23)cc1N1CCN(C)CC1 | 314 | 57 | – | 467 | –
4 | Fc1ccc2[nH]cc(CCCCN3CCNCC3)c2c1 | 0.15 | – | – | – | –
5 | COc1ccc(NC(=O)N2CCC(c3c[nH]c4ccc(C#N)cc34)CC2)cc1N1CCN(C)CC1 | 1.9 | 233 | 10 | 267 | 167
6 | COc1ccc(NC(=O)NCCN2CCC(c3c[nH]c4cc(F)ccc34)CC2)cc1N1CCN(C)CC1 | 1.9 | 160 | – | 223 | –
7 | COc1ccc(NC(=O)NCCc2c[nH]c3ccc(F)cc23)cc1N1CCN(C)CC1 | 387 | 27 | 20 | 63 | 134
8 | COc1ccc(N)cc1OCCN(C)C | > 1000 | – | – | – | –
9 | COc1ccc(NC(=O)c2ccc(-c3ccc(-c4noc(C)n4)cc3C)cc2)cc1N1CCN(C)CC1 [GR-127935] | 1000 | 360 | 0.398 | – | 114
10 | NCCc1c[nH]c2ccc(F)cc12 | 130 | – | – | – | –
11 | Fc1cccc2[nH]cc(C3CCNCC3)c12 | 60 | – | – | – | –
12 | CN1CCC2(CC1)COc1ccc(NC(=O)NCCN3CCC(c4c[nH]c5cc(F)ccc45)CC3)cc12 | 2.2 | 700 | – | 300 | –
13 | NC(=O)c1ccc2[nH]cc(C3CCNCC3)c2c1 | > 100 | – | – | – | –
14 | CN1CCC2(CC1)COc1ccc(N)cc12 | > 1000 | – | – | – | –
15 | COc1ccc(NC(=O)N2CCC(c3c[nH]c4cc(F)ccc34)CC2)cc1N1CCN(C)CC1 | 49 | 667 | 25.1 | 80 | 169
16 | COc1ccc(NC(=O)N2CCC(c3c[nH]c4cccc(F)c34)CC2)cc1N1CCN(C)CC1 | 65 | 300 | 2 | 50 | 145
17 | COc1ccc(NC(=O)N2CCc3[nH]c4ccc(F)cc4c3C2)cc1N1CCN(C)CC1 | 469 | > 800 | – | 567 | –

Row | SMILES | IC50 (Rattus norvegicus) [nM] | IC50 [1] [nM] | Kb (Oryctolagus cuniculus) [nM] | IC50 [2] [nM] | Release (Cavia porcellus) [%]
18 | c1ccc2c(C3CCNCC3)c[nH]c2c1 | 60 | – | – | – | –
19 | COc1ccc(N)cc1N1CCN(C)CC1 | > 1000 | – | – | – | –
20 | Cc1nc(-c2ccc(-c3ccc(C(=O)Nc4ccc5c(c4)C4(CCN(C)CC4)CO5)cc3)c(C)c2)no1 | > 1000 | – | – | 2.1 | 134
21 | COc1ccc(NC(=O)N2CCC(c3c[nH]c4ccc(F)cc34)CC2)cc1OCCN(C)C | 4 | > 500 | – | 633 | –
22 | COc1ccc(NC(=O)N2CCC(CCc3c[nH]c4ccccc34)CC2)cc1N1CCN(C)CC1 | 10 | > 300 | 20 | 120 | 121
23 | COc1ccc(NC(=O)N2CCC(c3c[nH]c4ccc(C(N)=O)cc34)CC2)cc1N1CCN(C)CC1 | 472 | 17 | 15.8 | 113 | 217
24 | NCCN1CCC(c2c[nH]c3cc(F)ccc23)CC1 | 11 | – | – | – | –
25 | N#Cc1ccc2[nH]cc(C3CCNCC3)c2c1 | 58 | – | – | – | –
26 | Fc1ccc2c(C3CCNCC3)c[nH]c2c1 | 20 | – | – | – | –
27 | Fc1ccc2[nH]cc(C3CCNCC3)c2c1 | 55 | – | – | – | –
28 | c1ccc2c(CCC3CCNCC3)c[nH]c2c1 [INDALPINE] | 1 | – | – | – | –
29 | COc1ccc(NC(=O)N2CCC(c3c[nH]c4ccccc34)CC2)cc1N1CCN(C)CC1 | 200 | 400 | 20 | 50 | 127
30 | Fc1ccc2[nH]cc(C3CCNC3)c2c1 (stereo not drawn) | 45 | – | – | – | –
31 | COc1ccc(NC(=O)N2CCC(c3c[nH]c4ccc(F)cc34)CC2)cc1N1CCN(C)CC1 | 21 | 367 | 15.8 | 85 | 151
32 | COc1ccc(NC(=O)N2CCN(CCCCc3c[nH]c4ccc(F)cc34)CC2)cc1N1CCN(C)CC1 | 0.7 | 50 | 20 | 77 | 120
33 | COc1ccc(NC(=O)N2CCC(c3c[nH]c4ccc(F)cc34)C2)cc1N1CCN(C)CC1 (stereo not drawn) | 106 | 100 | – | 233 | –
34 | COc1ccc(NC(=O)NCCN2CCC(c3c[nH]c4cc(F)ccc34)CC2)cc1OCCN(C)C | 1.2 | 233 | – | 133 | –

Source: ChEMBL document CHEMBL1132979, “5-HT reuptake inhibitors with 5-HT(1B/1D) antagonistic activity: a new approach toward efficient antidepressants” (J Med Chem, 2000)
